Compound activity (PubChem BioAssay)
Shown is part of a subset that was picked to be rich in hits.
RORA inh: RORA (human) inhibition | 65,000 compounds, 0.43% hits | CHO-K1 Gal4-RORA LBD luciferase reporter, luminescence | inhibition, % at 10 µM | AID 561 | P35398;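 active means inhibition above the mean of all tested compounds plus 3 SD, cut at about 52% in these data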;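 further: 0% = RORA-transfected cells with DMSO and 100% = mock-transfected cells lacking RORA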
Target sequence (P35398 whole entry, looked up, the tested form may be a part): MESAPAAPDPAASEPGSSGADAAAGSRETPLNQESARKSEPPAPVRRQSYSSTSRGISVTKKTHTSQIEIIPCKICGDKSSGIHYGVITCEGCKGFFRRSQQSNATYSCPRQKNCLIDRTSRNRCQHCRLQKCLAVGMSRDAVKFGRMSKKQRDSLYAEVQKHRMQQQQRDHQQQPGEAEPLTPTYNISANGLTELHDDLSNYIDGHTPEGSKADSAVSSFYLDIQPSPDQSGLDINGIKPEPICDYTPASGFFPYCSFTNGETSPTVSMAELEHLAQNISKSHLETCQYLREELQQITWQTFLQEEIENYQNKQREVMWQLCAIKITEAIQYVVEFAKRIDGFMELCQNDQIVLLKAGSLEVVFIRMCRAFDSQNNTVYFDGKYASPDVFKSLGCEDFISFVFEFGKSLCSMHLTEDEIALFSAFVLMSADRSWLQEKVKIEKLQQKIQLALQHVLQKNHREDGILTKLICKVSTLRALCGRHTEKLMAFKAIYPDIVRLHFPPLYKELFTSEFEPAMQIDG
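test system = CHO-K1 Gal4-RORA LBD luciferase reporter cells | dosing = 10 µM single point | times = 20 h compound treatment, 37 °C | signal = luciferase luminescence | read-out = % inhibition of basal luciferase versus +RORA/-RORA DMSO controls | benchmarks = mock-transfected cells as 100%, +RORA DMSO cells as 0% | replicates = tested once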
Starred values were filed as active, the others as inactive.

What do the screens show for `O=C(CCCOc1ccccc1)Nc1ccc2c(c1)OCCO2`?
RORA inh: 4

What do the screens show for `Cc1ccc2nc(NC3=NCN(CCN4CCOCC4)CN3)nc(C)c2c1`?
RORA inh: -8

How did COc1ccc(CNC(=O)C2CSC(=O)C2)cc1 (stereo not drawn) do in these assays?
RORA inh: 11

How did C=CCC1CCCCC12NC(=O)NC2=O (stereo not drawn) do in these assays?
RORA inh: -3

What do the screens show for `Nc1nc(-c2ccc3c(c2)OCCO3)cs1`?
RORA inh: -50

What do the screens show for `Cc1ccc(-c2nsc3c(N4CCC(C(N)=O)CC4)ncnc23)cc1`?
RORA inh: 57*

How did Oc1c(CN2CCN(c3ccccn3)CC2)cc(Cl)c2cccnc12 do in these assays?
RORA inh: 60*

Results for c1ccc(-c2nnc(SCc3cn4ccsc4n3)o2)cc1 ?
RORA inh: -42

What do the screens show for `CCOC(=O)C1CCN(C(=O)Nc2ccccc2Cl)CC1`?
RORA inh: 16

How did COC(=O)c1ccc(Oc2cc(C)nc(SC)n2)cc1 do in these assays?
RORA inh: -58

What do the screens show for `O=C(CSc1nnc(NC(=O)CN2CCOCC2)s1)Nc1ccccc1`?
RORA inh: 8

What do the screens show for `O=S1(=O)C=C(Sc2nnc(-c3ccccc3)o2)c2ccccc21`?
RORA inh: 80*

How did Cn1c(-c2ccc(Br)o2)nc2ccccc21 do in these assays?
RORA inh: -73

Results for CCOc1ccc(NC(=O)c2ccccc2OC)cc1 ?
RORA inh: -49

What do the screens show for `COc1cccc(C2/C(=C(/O)c3ccccc3)C(=O)C(=O)N2CCCC(=O)O)c1` (stereo not drawn)?
RORA inh: 6

What do the screens show for `Cc1cccc(NC(=O)c2cnc3n(c2=O)CCS3)c1`?
RORA inh: -76

How did Cc1ccccc1NC(=O)c1cnc2ccccn2c1=O do in these assays?
RORA inh: 54*

Results for O=C(Nc1ccc2c(c1)OCO2)c1cc(C2CC2)on1 ?
RORA inh: -60

Results for COc1ccc(CNC(=O)c2cc3c(C)nc4ccccc4c3o2)c(OC)c1 ?
RORA inh: 55*

What do the screens show for `O=S(=O)(NC1CC2CCC1C2)c1ccc(Br)s1` (stereo not drawn)?
RORA inh: 13

Results for Cc1cc(C)n(CCn2nc(C)cc2C)n1 ?
RORA inh: -12

What do the screens show for `O=C(OCc1nc2ccccc2s1)c1cccs1`?
RORA inh: -53

Results for CCc1ccc(-c2nc(CSCC(=O)NCCCN3CCCC3=O)c(C)o2)cc1 ?
RORA inh: 74*

Results for CC1(C)CC(=O)C(/C=N/c2ncccc2C(=O)O)=C(O)C1 ?
RORA inh: 2

Results for CC1(C)OC(=O)N(c2cccnc2)C1(C)O (stereo not drawn) ?
RORA inh: 6

What do the screens show for `Cc1ccc(C)c(-n2c(Cc3cc(=O)[nH]c(=O)[nH]3)nnc2SCC(=O)NCC2CCCO2)c1` (stereo not drawn)?
RORA inh: -2

How did CCCC(=O)Nc1nc(-c2ccc3c(c2)OCCO3)cs1 do in these assays?
RORA inh: -63

What do the screens show for `O=C(CSc1nnc(COc2ccc(F)cc2)o1)N1c2ccccc2CCc2ccccc21`?
RORA inh: -18

What do the screens show for `O=C1CCC/C1=c1\s/c(=C\c2cccnc2)c(=O)n1-c1ccccc1`?
RORA inh: 10

Results for Cn1nnc(NC(=O)CSc2ccc(Cl)cc2)n1 ?
RORA inh: -10

Results for COc1cccc2c(=O)n(CC(=O)N3CCN(c4ccccc4)CC3)ccc12 ?
RORA inh: -16

What do the screens show for `CNc1nc2c(c(=O)[nH]c(=O)n2C)n1CCOC`?
RORA inh: 9

What do the screens show for `Cc1cnc(-c2nnc(N(C)C(=O)c3ccccn3)s2)cn1`?
RORA inh: -40

How did O=C(NC1CCCc2ccccc21)C1CCN(c2c(N3CCCC3)c(=O)c2=O)CC1 (stereo not drawn) do in these assays?
RORA inh: -6

How did CC(=O)c1ccc(N2CCN(CCC#N)CC2)c(F)c1 do in these assays?
RORA inh: 16

Results for Cc1cccc2cc3c(nc12)SC(=NCC1CCCO1)N(Cc1ccco1)C3 (stereo not drawn) ?
RORA inh: 55*

What do the screens show for `CC#CCCCC(=O)Nc1cccc(C(=O)O)c1`?
RORA inh: -56

Results for Cc1ccc2nc(C(F)(F)F)c(C#N)c(N)c2c1 ?
RORA inh: 57*

How did CCC(C)Nc1nc(OC)nc(N(C)C#N)n1 (stereo not drawn) do in these assays?
RORA inh: 25

What do the screens show for `CCOC(=O)N1CCC(=C2c3ccc(Cl)cc3CCc3cccnc32)CC1`?
RORA inh: -12

What do the screens show for `CCCCOc1ccc(C2(C)CC(=O)NC2=O)cc1` (stereo not drawn)?
RORA inh: -15

What do the screens show for `CCSc1cc(C2C(C#N)=C(N)OC(C)=C2C(=O)OC)c(C)o1` (stereo not drawn)?
RORA inh: 2

What do the screens show for `CCOC(=O)c1c(C)[nH]c(C(=O)C(C)OC(=O)c2cccc(OCc3c(C)noc3C)c2)c1C` (stereo not drawn)?
RORA inh: 56*

Results for Cc1nn(-c2nc3ccccc3s2)c(C)c1Oc1ccccc1O ?
RORA inh: -66

What do the screens show for `CCOc1ccc(-c2nc(CSCC(=O)NCc3ccco3)c(C)o2)cc1`?
RORA inh: 94*

What do the screens show for `CCn1c(-c2ccc(N(C)C)cc2)nc2ccccc21`?
RORA inh: -88

Results for Clc1ccc(OCc2nnc(SCc3nc4ccccc4[nH]3)n2Cc2ccco2)cc1 ?
RORA inh: -11

How did c1ccc(-c2nnc(N3CCN(c4ccccn4)CC3)c3ccccc23)cc1 do in these assays?
RORA inh: -5

What do the screens show for `O=C(Sc1nnc(-c2ccccc2)o1)N1c2ccccc2Sc2ccccc21`?
RORA inh: 25

Results for Cc1noc(C)c1C(=O)OCC(=O)c1cc(C)n(Cc2ccccc2Cl)c1C ?
RORA inh: -49

Results for C=CCNC(=O)c1ccccc1NC(=O)c1ccccc1 ?
RORA inh: 19

Results for CN(C)/C=N/c1cnc(C(=O)c2ccc(Cl)cc2)n1C ?
RORA inh: -76

Results for COc1cccc(OC)c1-c1nn2c(-c3ccccc3Cl)nnc2s1 ?
RORA inh: 14

How did CCn1c2ccc(CC(=O)O)cc2c2cc(CC(=O)O)ccc21 do in these assays?
RORA inh: 3

Results for CCOc1ccc(-n2nnc3c(=O)n(CC(=O)c4ccccc4)cnc32)cc1 ?
RORA inh: 12

How did Cc1cc(Nc2ccc(C)c(C)c2)n2nc(C)nc2n1 do in these assays?
RORA inh: -38

Results for COc1ccc(/C(O)=C2/C(=O)C(=O)N(CCN(C)C)C2c2ccc(F)cc2)cc1Cl (stereo not drawn) ?
RORA inh: 1

Results for O=C(Nc1ccc2nc3n(c(=O)c2c1)CCCCC3)c1ccccn1 ?
RORA inh: -54

Results for O=C(CSc1nnc(COc2cccc3cccnc23)o1)N1CCc2ccccc21 ?
RORA inh: 59*

What do the screens show for `Cn1c(=O)cc(OCCCC(=O)NCc2ccc3c(c2)OCO3)c2ccccc21`?
RORA inh: 8

Results for COc1ccc(NC(=O)c2cnc3ccccn3c2=O)cc1OC ?
RORA inh: -53

How did Cn1c(=O)c2c(SCc3ccccn3)nc(-c3ccccc3)nc2n(C)c1=O do in these assays?
RORA inh: 12

How did CC(C)Oc1ccccc1-c1nc(SCC(=O)O)n[nH]1 do in these assays?
RORA inh: 4

What do the screens show for `O=C(Cc1ccccc1)Nc1c(C(=O)N2CCOCC2)cnn1-c1ccccc1`?
RORA inh: -11
